Sampled rows, rich in hits. Any-hit rate of the full collection: about 3.7%.
hERG rescue – hERG (human) protection from proarrhythmic block. activation (rescue from dofetilide block), less the hit threshold, % at 10 µM. Q12809. AID 1511. CHO-hERG, FluxOR thallium flux, dofetilide IC70 present. hit rate 0.51% among 310,000;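 active means activation above the mean of controls blocked by dofetilide plus 5 SD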;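 further: thallium influx through hERG after potassium depolarization seen as dye fluorescence rise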
KCNQ1 pot – potentiators or activators of human KCNQ1 potassium channel; CHO-K1 KCNQ1, thallium flux FluxOR fluorescence; stronger effect = higher value; hit rate 0.35% among 310,000; B-score at 10 µM; P51787; AID 2648;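 active means fluorescence ratio B-score, a plate-corrected score, at least three library SD, with initial intensity B-score within 5 SD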
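Medium – assay buffer, equal DMSO in all wells · Material – CHO-K1 cell line with stable KCNQ1 potassium channel expression · Signal – kinetic FluxOR thallium fluorescence, 10-s 1-Hz baseline, 110-s post-stimulus read · Compound – single concentration per compound, DMSO matched to controls · Schedule – 37 °C overnight plating, 90-min dark dye load, 20-min compound pretreatment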
Kir21 block – blocks the mouse Kir2.1 inward-rectifier potassium channel. HEK293-Kir2.1, FluxOR thallium flux fluorescence; stronger effect = lower value. B-score at 10 µM. hit rate 0.85% among 310,000. AID 1672;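 active means fluorescence ratio B-score at or below minus 3 SD of library scores, with starting-brightness B-score within 2 SD, cut at about -4.2 in these data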;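 further: channel flux triggered by added potassium and thallium sulfate stimulus; B-score of peak minus minimum fluorescence over baseline after thallium stimulus; more negative B-score means stronger Kir2.1 block with less thallium influx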
KCNK9 block – inhibitors of human KCNK9 two-pore domain potassium channel. hit rate 1.2% among 310,000. AID 488922. HEK293 KCNK9, FluxOR thallium flux fluorescence; stronger effect = lower value. B-score at 10 µM. Q9NPC2;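 active means ratio B-score over 3 SD below the library mean, with starting fluorescence within 5 SD of its mean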;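 further: negative B-score means less thallium flux so channel inhibition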
KCNK3 inh – human KCNK3 channel inhibition, primary screen | CHO-KCNK3 thallium flux, FluxOR fluorescence; stronger effect = lower value | B-score at 10 µM | hit rate 0.84% among 340,000;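 active means B-score under library mean minus 4 SD, starting fluorescence ratio at most library mean plus 5 SD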;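 further: more negative B-score means stronger inhibition of thallium flux through KCNK3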
Target sequence (O14649 whole entry, looked up): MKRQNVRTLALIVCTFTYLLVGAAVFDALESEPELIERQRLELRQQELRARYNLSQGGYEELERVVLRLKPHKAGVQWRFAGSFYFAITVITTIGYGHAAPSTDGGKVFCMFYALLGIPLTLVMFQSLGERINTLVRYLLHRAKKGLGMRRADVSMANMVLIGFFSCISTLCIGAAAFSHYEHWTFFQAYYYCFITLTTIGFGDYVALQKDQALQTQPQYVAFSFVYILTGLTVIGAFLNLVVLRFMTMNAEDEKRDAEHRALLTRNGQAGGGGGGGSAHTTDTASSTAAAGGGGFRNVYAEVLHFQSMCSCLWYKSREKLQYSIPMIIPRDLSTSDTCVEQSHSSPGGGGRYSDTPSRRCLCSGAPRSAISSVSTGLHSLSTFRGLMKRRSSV
KCNQ1 inh – inhibitors of human KCNQ1 potassium channel; B-score at 10 µM; hit rate 1.3% among 310,000; P51787; CHO-K1 KCNQ1, FluxOR thallium flux fluorescence; stronger effect = higher value;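 active means compounds whose thallium flux B-score, printed positive for inhibition, exceeds three library SD while starting fluorescence stays within three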;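 further: channel opened by potassium depolarization with thallium stimulus after 20 min compound exposure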
KCNK9 inh conf – human KCNK9 inhibitor confirmation; shares compounds with KCNK9 block; HEK293 KCNK9 cells, FluxOR thallium flux fluorescence; inhibition, % at 10 µM; hit rate 43% among 4,900; AID 492992;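 active means thallium signal inhibited by more than 5 SD of the compound-free buffer control wells, on both duplicate plates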
Kir2-1 spec – selectivity of KCNK9 modulators against mouse Kir2.1; shares compounds with KCNK9 block; Kir2.1 cells, FluxOR thallium flux fluorescence; inhibition, % at 10 µM; hit rate 4% among 4,900;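 active means thallium signal drop more than 5 SD beyond the mean of the no-compound control wells, seen in both duplicate plates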;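 further: signal is fluorescence rise after thallium addition divided by baseline fluorescence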
KCNK9 uninduced – non-induced cell nonspecific activity of KCNK9 modulators; shares compounds with KCNK9 block; hit rate 40% among 4,900; AID 492997; non-induced KCNK9-HEK293, FluxOR thallium flux; inhibition, % at 10 µM;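 active means thallium signal drop beyond 5 SD of the untreated control mean, on both duplicate plates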
KCNK3 inh conf – human KCNK3 channel inhibition, confirmation assay | hit rate 99% among 2,400 | CHO-KCNK3 thallium flux, FluxOR fluorescence; 0% buffer, 100% carvedilol maximal block | shares compounds with KCNK3 inh | ratio percent of control, % at 10 µM | AID 651638;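 active means ratio percent of control, averaged over triplicates, above buffer control mean plus 5 SD, cut at about 64% in these data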;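 further: ratio is the fluorescence rise from min to max over baseline after thallium stimulus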
KCNK3 uninduced – KCNK3 inhibitor counter-screen hit in non-induced cells | shares compounds with KCNK3 inh | non-induced KCNK3 parental cells, FluxOR thallium flux; stronger effect = lower value | thallium flux ratio (lower = more inhibition) at 10 µM | hit rate 40% among 2,400 | AID 651747;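 active means thallium flux ratio, averaged over three wells, more than 5 SD below the buffer control mean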;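 further: host cells are CHO cells without KCNK3 induction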
Each line names hits and unclear results; the compound was inactive in the other large screens (follow-up assays come after a bar, where shown).

O=C(c1cc2c(s1)CCCC2)N1CCN(CCO)CC1	none (no result: hERG rescue, KCNQ1 pot, Kir21 block, KCNK9 block, KCNQ1 inh)
CCOC(=O)C1(CCOc2ccccc2)CCN(Cc2cc(OC)ccc2OC)CC1	none | KCNK9 inh conf inactive | Kir2-1 spec inactive | KCNK9 uninduced inactive
CC(C)c1ccccc1OCCCN1CCCC1	none
CCCN(N=Nc1cccc([N+](=O)[O-])c1)c1cccc([N+](=O)[O-])c1	KCNK9 block -12, KCNK3 inh -9.2 | KCNK9 inh conf 50% | Kir2-1 spec inactive | KCNK9 uninduced 43% | KCNK3 inh conf 115 | KCNK3 uninduced inactive
COc1cccc(C(=O)Nc2nc(-c3ccc4c(c3)OCO4)cs2)c1	KCNK9 block -9, KCNK3 inh -10 | KCNK9 inh conf 26% | Kir2-1 spec inactive | KCNK9 uninduced 26% | KCNK3 inh conf 121 | KCNK3 uninduced 0.14
COc1cc(C)ccc1OCCCON1C(=O)CCC1=O	none
CCOc1cc(/C=N/NC(=O)c2ccncc2)ccc1OC(=O)c1ccco1	none
Cn1cccc1-c1nc2ccc(NC(=O)c3cccs3)cc2[nH]1	KCNK9 block -10, KCNK3 inh -12 | KCNK9 inh conf 46% | Kir2-1 spec inactive | KCNK9 uninduced inactive | KCNK3 inh conf 141 | KCNK3 uninduced 0.13
CC(C)(C)Nc1nc(Nc2ccc([N+](=O)[O-])cc2)nc(NC(C)(C)C)n1	KCNK9 block -13, KCNK3 inh -11, KCNQ1 inh 8 | KCNK9 inh conf 46% | Kir2-1 spec inactive | KCNK9 uninduced 34% | KCNK3 inh conf 128 | KCNK3 uninduced 0.13
CN(C)S(=O)(=O)N1CCCC(C(=O)c2ccc(-c3ccccc3)c(F)c2)C1 (configuration not stated)	KCNK9 block -8.4, KCNK3 inh -11 | KCNK9 inh conf 30% | Kir2-1 spec inactive | KCNK9 uninduced 45% | KCNK3 inh conf 119 | KCNK3 uninduced inactive
Cc1cccc(OCC(=O)Nc2ccccc2N2CCCCC2)c1	KCNK9 block -9.9, KCNK3 inh -9.9 | KCNK9 inh conf 77% | Kir2-1 spec inactive | KCNK9 uninduced 47% | KCNK3 inh conf 98 | KCNK3 uninduced inactive
CSc1nnc(CCNS(=O)(=O)c2ccc(Br)cc2)n1C	none
O=Cc1c(OCc2ccccc2)ccc2ccccc12	KCNK9 block -17, KCNK3 inh -11 | KCNK9 inh conf 64% | Kir2-1 spec inactive | KCNK9 uninduced 50% | KCNK3 inh conf 113 | KCNK3 uninduced 0.15
COc1ccc(S(=O)(=O)NCCSCc2ccccc2C)cc1Br	KCNK3 inh -8.9 | KCNK3 inh conf 126 | KCNK3 uninduced 0.13
CCc1ccc2c(c1)C1(NN=C(c3cccc4ccccc34)S1)C(=O)N2 (configuration not stated)	KCNK3 inh -13, KCNQ1 inh 15 | KCNK3 inh conf 149 | KCNK3 uninduced 0.13
Cc1cccc(Nc2nc(N)c([N+](=O)[O-])c(N3CC(C)CC(C)C3)n2)c1 (configuration not stated)	none
COc1ccc(NC(=O)CSc2nnc(C3CC3)n2N)cc1	none
Cc1cc(NC(=O)c2cccnc2)ccc1NC(=O)c1cc2ccccc2o1	none

Screens deposited in PubChem BioAssay by Johns Hopkins Ion Channel Center.
